Data from ChEMBL document CHEMBL1143019, “Hybrid molecules of estrone: new compounds with potential antibacterial, antifungal, and antiproliferative activities” (2007).

How the values were obtained:
Staphylococcus aureus [1] = assay: Antibacterial activity against Staphylococcus aureus SG 511 after 24 hrs by micro-broth dilution method; format: functional; conditions: SG 511, 24 h
How it was run: (§1)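 Microbroth dilution per NCCLS guidelines. Bacteria grown overnight at 37 °C in Mueller–Hinton broth. Compound solution serially diluted twofold in MHB, then wells inoculated to a final 5×10⁵ CFU/mL. Incubated 24 h at 37 °C. MIC (µg/mL) read on an automatic plate reader as the lowest dilution allowing no visible growth.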

Staphylococcus aureus [2] = assay: Antibacterial activity against methicillin-resistant Staphylococcus aureus 994/93 after 24 hrs by micro-broth dilution method; format: functional
How it was run: (§2)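 Broth microdilution per NCCLS in Mueller–Hinton broth. Overnight cultures grown at 37 °C. Compound serially diluted twofold, then wells inoculated to a final 5×10⁵ CFU/mL. Plates held at 37 °C for 24 h. MIC (µg/mL) read on an automatic plate reader as the lowest dilution with no visible growth.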

Staphylococcus aureus [3] = assay: Antibacterial activity against methicillin-resistant Staphylococcus aureus 134/94 after 24 hrs by microbroth dilution method; format: functional; how it was run: as §2
Micrococcus luteus = assay: Antibacterial activity against Micrococcus luteus ATCC 10240 after 24 hrs by microbroth dilution method; format: functional; conditions: ATCC 10240, 24 h; how it was run: as §1
Enterococcus faecalis = assay: Antibacterial activity against Enterococcus faecalis 1528 after 24 hrs by micro-broth dilution method; format: functional; how it was run: as §1
[4] = system: Mycolicibacterium smegmatis; assay: Antimicrobial activity against Mycobacterium smegmatis SG 987 after 24 hrs by micro-broth dilution method; format: functional; how it was run: as §1
Mycolicibacterium aurum = assay: Antimicrobial activity against Mycobacterium aurum SB 66 after 24 hrs by micro-broth dilution method; format: functional; how it was run: as §1
Mycolicibacterium vaccae = assay: Antimicrobial activity against Mycobacterium vaccae 10670 after 24 hrs by micro-broth dilution method; format: functional; how it was run: as §1
[5] = system: Mycolicibacterium fortuitum; assay: Antimicrobial activity against Mycobacterium fortuitum Borstel after 24 hrs by microbroth dilution method; format: functional; how it was run: as §1
[6] = system: Mycobacterium tuberculosis; assay: Antimicrobial activity against Mycobacterium tuberculosis My 331/88 after 14 days; format: functional; conditions: 336 h
[7] = system: Mycobacterium tuberculosis; assay: Antimicrobial activity against Mycobacterium tuberculosis My 331/88 after 21 days; format: functional; conditions: 504 h
Mycobacterium avium [8] = assay: Antimicrobial activity against Mycobacterium avium My 330/88 after 14 days; format: functional; conditions: 336 h
Mycobacterium avium [9] = assay: Antimicrobial activity against Mycobacterium avium My 330/88 after 21 days; format: functional; conditions: 504 h
Mycobacterium kansasii [10] = assay: Antimicrobial activity against Mycobacterium kansasii My 235/80 after 7 days; format: functional; conditions: 168 h
How it was run: (§3)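 Run in Šula semisynthetic liquid medium containing bovine serum. Compounds added as DMSO solutions at final concentrations of […]. Each strain was also inoculated onto Löwenstein–Jensen medium to control inoculum sterility and growth.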

Mycobacterium kansasii [11] = assay: Antimicrobial activity against Mycobacterium kansasii My 235/80 after 14 days; format: functional; conditions: 336 h; how it was run: as §3
Mycobacterium kansasii [12] = assay: Antimicrobial activity against Mycobacterium kansasii My 235/80 after 21 days; format: functional; conditions: 504 h; how it was run: as §3
Mycobacterium kansasii [13] = assay: Antimicrobial activity against Mycobacterium kansasii My 6509/96 after 7 days; format: functional; conditions: 168 h; how it was run: as §3
Mycobacterium kansasii [14] = assay: Antimicrobial activity against Mycobacterium kansasii My 6509/96 after 14 days; format: functional; conditions: 336 h; how it was run: as §3
Mycobacterium kansasii [15] = assay: Antimicrobial activity against Mycobacterium kansasii My 6509/96 after 21 days; format: functional; conditions: 504 h; how it was run: as §3
Candida albicans [16] = assay: Antifungal activity against Candida albicans ATCC 44859 after 24 hrs; format: functional; conditions: ATCC 44859, 24 h
How it was run: (§4)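 Modified NCCLS M27-A broth microdilution with clinical isolates subcultured on Sabouraud dextrose agar. Suspensions diluted 1:50 in RPMI 1640 to give a final inoculum of 0.5–2.5×10³ CFU/mL for yeasts or 0.5–5×10⁴ CFU/mL for molds. The RPMI had L-glutamine, no bicarbonate, and 0.165 M MOPS to pH 7.0. Twofold dilutions from 250 to 0.49. Plates held at 35 °C, humid, without agitation. MIC is the lowest concentration giving ≥80% inhibition versus drug-free control, read at 24 and 48 h.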

Candida albicans [17] = assay: Antifungal activity against Candida albicans ATCC 44859 after 48 hrs; format: functional; conditions: ATCC 44859, 48 h; how it was run: as §4
Candida tropicalis [18] = assay: Antifungal activity against Candida tropicalis 156 after 24 hrs; format: functional; how it was run: as §4
Candida tropicalis [19] = assay: Antifungal activity against Candida tropicalis 156 after 48 hrs; format: functional; how it was run: as §4
Pichia kudriavzevii [20] = assay: Antifungal activity against Candida krusei E28 after 24 hrs; format: functional; how it was run: as §4
Pichia kudriavzevii [21] = assay: Antifungal activity against Candida krusei E28 after 48 hrs; format: functional; how it was run: as §4
Nakaseomyces glabratus [22] = assay: Antifungal activity against Candida glabrata 20/I after 24 hrs; format: functional; how it was run: as §4
Nakaseomyces glabratus [23] = assay: Antifungal activity against Candida glabrata 20/I after 48 hrs; format: functional; how it was run: as §4
Trichosporon beigelii [24] = assay: Antifungal activity against Trichosporon beigelii 1188 after 24 hrs; format: functional; how it was run: as §4
Trichosporon beigelii [25] = assay: Antifungal activity against Trichosporon beigelii 1188 after 48 hrs; format: functional; how it was run: as §4
Aspergillus fumigatus [26] = assay: Antifungal activity against Aspergillus fumigatus 231 after 24 hrs; format: functional; how it was run: as §4
Aspergillus fumigatus [27] = assay: Antifungal activity against Aspergillus fumigatus 231 after 48 hrs; format: functional; how it was run: as §4
Lichtheimia corymbifera [28] = assay: Antifungal activity against Absidia corymbifera 272 after 24 hrs; format: functional; how it was run: as §4
Lichtheimia corymbifera [29] = assay: Antifungal activity against Absidia corymbifera 272 after 48 hrs; format: functional; how it was run: as §4
Trichophyton benhamiae [30] = assay: Antifungal activity against Trichophyton mentagrophytes 445 after 72 hrs; format: functional, Arthroderma benhamiae
How it was run: (§5)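 Same modified M27-A microdilution with the mold inoculum of 0.5–5×10⁴ CFU/mL. Medium was RPMI 1640 with L-glutamine, no bicarbonate, and 0.165 M MOPS at pH 7.0. Twofold dilutions from 250 to 0.49. Incubated at 35 °C in a humid atmosphere.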

Trichophyton benhamiae [31] = assay: Antifungal activity against Trichophyton mentagrophytes 445 after 120 hrs; format: functional, Arthroderma benhamiae; how it was run: as §5
L929 = assay: Antiproliferative activity against mouse L929 cells after 72 hrs; format: functional; conditions: L929, 72 h
How it was run: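 About 10,000 adherent cells per well in RPMI 1640 with 10% heat-inactivated FBS and penicillin/streptomycin, without HEPES. Exposed to 10 concentrations for 72 h at 37 °C in humidified 5% CO₂. Monolayers fixed with glutaraldehyde, stained 15 min with 0.05% methylene blue, and eluted with 0.33 N HCl; OD read at 630 nm. GI50 derived from dose–response curves relative to control.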

K562 = assay: Antiproliferative activity against human K562 cells after 72 hrs; format: functional; conditions: K562, 72 h
How it was run: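 About 10,000 suspension cells per well in RPMI 1640 with 10% heat-inactivated FBS and penicillin/streptomycin, without HEPES. Exposed to 10 concentrations for 72 h at 37 °C in humidified 5% CO₂. Wells diluted 1:50 in CASYTON and counted electronically, each result the mean of three successive counts. GI50 is where the concentration–response curve crosses 50% of control cell count.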

HeLa = assay: Cytotoxicity against human HeLa cells after 72 hrs; format: functional; conditions: for CC50: Homo sapiens, HeLa, 72 h
How it was run: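 About 10,000 cells per well in RPMI 1640 were preincubated 48 h without compound. The 10 test concentrations were then applied onto the monolayers and incubated 72 h at 37 °C in humidified 5% CO₂. Monolayers fixed with glutaraldehyde, stained with 0.05% methylene blue, and eluted with 0.33 N HCl; optical density measured at 630 nm.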

Row | SMILES | MIC (Staphylococcus aureus [1]) | MIC (Staphylococcus aureus [2]) | MIC (Staphylococcus aureus [3]) | MIC (Micrococcus luteus) | MIC (Enterococcus faecalis) | MIC [4] | MIC (Mycolicibacterium aurum) | MIC (Mycolicibacterium vaccae) | MIC [5] | MIC [6] | MIC [7] | MIC (Mycobacterium avium [8]) | MIC (Mycobacterium avium [9]) | MIC (Mycobacterium kansasii [10]) | MIC (Mycobacterium kansasii [11]) | MIC (Mycobacterium kansasii [12]) | MIC (Mycobacterium kansasii [13]) | MIC (Mycobacterium kansasii [14]) | MIC (Mycobacterium kansasii [15]) | MIC (Candida albicans [16]) | other results
1 | C[C@]12CC[C@@H]3c4ccc(OCCCCCCC[n+]5ccc(SCc6ccccc6)cc5)cc4CC[C@H]3[C@@H]1CCC2=O.[Br-] | 3.12 µg/mL | 3.12 µg/mL | 3.12 µg/mL | 0.4 µg/mL | 6.25 µg/mL | 1.56 µg/mL | 3.12 µg/mL | 1.56 µg/mL | 6.25 µg/mL | 4 µM | 8 µM | 2 µM | 2 µM | 8 µM | 8 µM | 8 µM | 8 µM | 8 µM | 16 µM | 3.9 µM | MIC (Candida albicans [17]): 3.9 µM; MIC (Candida tropicalis [18]): 15.6 µM; MIC (Candida tropicalis [19]): 15.6 µM; MIC (Pichia kudriavzevii [20]): 7.8 µM; MIC (Pichia kudriavzevii [21]): 7.8 µM; MIC (Nakaseomyces glabratus [22]): 15.6 µM; MIC (Nakaseomyces glabratus [23]): 15.6 µM; MIC (Trichosporon beigelii [24]): 3.9 µM; MIC (Trichosporon beigelii [25]): 7.8 µM; MIC (Aspergillus fumigatus [26]): 15.6 µM; MIC (Aspergillus fumigatus [27]): 31 µM; MIC (Lichtheimia corymbifera [28]): 31 µM; MIC (Lichtheimia corymbifera [29]): 31 µM; MIC (Trichophyton benhamiae [30]): 7.8 µM; MIC (Trichophyton benhamiae [31]): 7.8 µM; GI50 (L929): 4 µg/mL; GI50 (K562): 2.3 µg/mL; CC10 (HeLa): 1.2 µg/mL; CC50 (HeLa): 3.1 µg/mL
2 | C[C@]12CC[C@@H]3c4ccc(OCCCCCCC[n+]5ccccc5)cc4CC[C@H]3[C@@H]1CCC2=O.[Br-] | 3.12 µg/mL | 6.25 µg/mL | 25 µg/mL | 0.8 µg/mL | 12.5 µg/mL | 3.12 µg/mL | 6.25 µg/mL | 3.12 µg/mL | 6.25 µg/mL | 16 µM | 32 µM | 32 µM | 32 µM | 16 µM | 32 µM | 32 µM | 16 µM | 32 µM | 32 µM | 3.9 µM | MIC (Candida albicans [17]): 3.9 µM; MIC (Candida tropicalis [18]): 15.6 µM; MIC (Candida tropicalis [19]): 15.6 µM; MIC (Pichia kudriavzevii [20]): 15.6 µM; MIC (Pichia kudriavzevii [21]): 31.3 µM; MIC (Nakaseomyces glabratus [22]): 7.8 µM; MIC (Nakaseomyces glabratus [23]): 15.6 µM; MIC (Trichosporon beigelii [24]): 3.9 µM; MIC (Trichosporon beigelii [25]): 7.8 µM; MIC (Aspergillus fumigatus [26]): 3.9 µM; MIC (Aspergillus fumigatus [27]): 62.5 µM; MIC (Lichtheimia corymbifera [28]): > 250 µM; MIC (Lichtheimia corymbifera [29]): > 250 µM; MIC (Trichophyton benhamiae [30]): 31.3 µM; MIC (Trichophyton benhamiae [31]): 62.5 µM; GI50 (L929): 16.7 µg/mL; GI50 (K562): 5.3 µg/mL; CC10 (HeLa): 5.1 µg/mL; CC50 (HeLa): 17.5 µg/mL
